Experimental findings from ChEMBL document CHEMBL1143648, “3-[Substituted]-5-(5-pyridin-2-yl-2H-tetrazol-2-yl)benzonitriles: identification of highly potent and selective metabotropic glutamate subtype 5 receptor antagonists” (Bioorg Med Chem Lett, 2005) are described below.

Data set [1] has as its target T1, Metabotropic glutamate receptor 5 (Rattus norvegicus, UniProt P31424). Put plainly: In vitro functional activity measured by changes in cytosolic [Ca2+] concentrations against rat metabotropic glutamate receptor 5. The gist of the method: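 A cell-based, high-throughput functional assay followed changes in cytosolic Ca2+ concentration by fluorescence detection.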

Data set [2] has as its target T1, Metabotropic glutamate receptor 5. Briefly: Ability to displace [3H]3-methoxy-5-(pyridin-2-ylethynyl)pyridine from binding to metabotropic glutamate receptor 5 in rat cortical membranes. The data set is classed as cell membranes.
For data set [3], the species on record is Rattus norvegicus. Briefly: Ratio of compound levels in brain to that of plasma level was determined. The data set is classed as functional. The essentials:
(§1)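 Sprague–Dawley rats were dosed intraperitoneally at 10 or 3 mg/kg. Drug levels (µM) in brain and plasma were measured 1 h after dosing, and brain/plasma was expressed as a percentage.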

The test system of data set [4] is Rattus norvegicus. Briefly: Brain penetration measured by compound levels in plasma at a dose of 3 mg/kg upon intraperitoneal after 1 hr. The data set is classed as functional, organism-based. On the set-up: dose 3 mg/kg. The essentials: as §1
Data set [5] in a line: Half life in rat upon intravenous administration at a dose of 2 mg/kg; n = 2. The data set is classed as ADME, organism-based. More on the design: dose 2 mg/kg, route intravenous. To be noted: in vivo. The gist of the method:
(§2)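 Sprague–Dawley rats (n = 2 per group) were given 2 mg/kg by the intravenous route for pharmacokinetic profiling.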

Data set [6] deals with Rattus norvegicus. Put plainly: Effective dose for maximum occupancy in rat upon intraperitoneal administration measured 1 hr post administration; n = 5 - 6. The data set is classed as functional. The essentials: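 Receptor occupancy was measured in Sprague–Dawley rats (n = 5–6 per group) 1 h after intraperitoneal dosing. ED50 is given in mg/kg ip.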
The subject of data set [7] is Rattus norvegicus. Briefly: Brain penetration measured by compound levels in brain at a dose of 3 mg/kg upon intraperitoneal after 1 hr. Format: functional. The gist of the method: as §1
The subject of data set [8] is Rattus norvegicus. Put plainly: Effective dose for maximum occupancy in rat upon oral administration measured 30 min post administration; n = 6 - 7.
The test system of data set [9] is Rattus norvegicus. Put plainly: Brain penetration measured by compound levels in brain at a dose of 10 mg/kg upon intraperitoneal after 1 hr. Format: functional. The essentials: as §1
Data set [10] has as its system Rattus norvegicus. Briefly: Brain penetration measured by compound levels in plasma at a dose of 10 mg/kg upon intraperitoneal after 1 hr. Format: functional, organism-based. On the set-up: dose 10 mg/kg. The gist of the method: as §1
Data set [11] can be described thus: Oral bioavailability in rat (dose 10 mg/kg p.o.). Format: ADME, organism-based. The conditions noted are these: in vivo. The essentials:
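Rat pharmacokinetics compared oral dosing at 10 mg/kg (n = 3 Sprague–Dawley rats/group) with intravenous dosing at 2 mg/kg (n = 2 rats/group).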

Data set [12] in a line: Volume of distribution in rat upon intravenous administration at a dose of 2 mg/kg; n = 2. Format: ADME, organism-based. On the set-up: dose 2 mg/kg, route intravenous. To be noted: in vivo. The gist of the method: as §2
Data set [13] can be described thus: Clearance in rat upon intravenous administration at a dose of 2 mg/kg; n = 2. The data set is classed as ADME, organism-based. On the set-up: dose 2 mg/kg, route intravenous. To be noted: plasma, read-out: Clp. The gist of the method:
as §2

Data set [14] can be described thus: Maximum concentration in rat upon oral administration at a dose of 10 mg/kg; n = 3. The data set is classed as ADME, organism-based. On the set-up: dose 10 mg/kg, route oral. The conditions noted are these: in vivo. The essentials:
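Sprague–Dawley rats (n = 3 per group) were given 10 mg/kg orally for pharmacokinetic profiling.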

Molecules are shown by their SMILES. A value given as a limit tells only on which side of the number the result lay.

T1 sequence (P31424 whole entry): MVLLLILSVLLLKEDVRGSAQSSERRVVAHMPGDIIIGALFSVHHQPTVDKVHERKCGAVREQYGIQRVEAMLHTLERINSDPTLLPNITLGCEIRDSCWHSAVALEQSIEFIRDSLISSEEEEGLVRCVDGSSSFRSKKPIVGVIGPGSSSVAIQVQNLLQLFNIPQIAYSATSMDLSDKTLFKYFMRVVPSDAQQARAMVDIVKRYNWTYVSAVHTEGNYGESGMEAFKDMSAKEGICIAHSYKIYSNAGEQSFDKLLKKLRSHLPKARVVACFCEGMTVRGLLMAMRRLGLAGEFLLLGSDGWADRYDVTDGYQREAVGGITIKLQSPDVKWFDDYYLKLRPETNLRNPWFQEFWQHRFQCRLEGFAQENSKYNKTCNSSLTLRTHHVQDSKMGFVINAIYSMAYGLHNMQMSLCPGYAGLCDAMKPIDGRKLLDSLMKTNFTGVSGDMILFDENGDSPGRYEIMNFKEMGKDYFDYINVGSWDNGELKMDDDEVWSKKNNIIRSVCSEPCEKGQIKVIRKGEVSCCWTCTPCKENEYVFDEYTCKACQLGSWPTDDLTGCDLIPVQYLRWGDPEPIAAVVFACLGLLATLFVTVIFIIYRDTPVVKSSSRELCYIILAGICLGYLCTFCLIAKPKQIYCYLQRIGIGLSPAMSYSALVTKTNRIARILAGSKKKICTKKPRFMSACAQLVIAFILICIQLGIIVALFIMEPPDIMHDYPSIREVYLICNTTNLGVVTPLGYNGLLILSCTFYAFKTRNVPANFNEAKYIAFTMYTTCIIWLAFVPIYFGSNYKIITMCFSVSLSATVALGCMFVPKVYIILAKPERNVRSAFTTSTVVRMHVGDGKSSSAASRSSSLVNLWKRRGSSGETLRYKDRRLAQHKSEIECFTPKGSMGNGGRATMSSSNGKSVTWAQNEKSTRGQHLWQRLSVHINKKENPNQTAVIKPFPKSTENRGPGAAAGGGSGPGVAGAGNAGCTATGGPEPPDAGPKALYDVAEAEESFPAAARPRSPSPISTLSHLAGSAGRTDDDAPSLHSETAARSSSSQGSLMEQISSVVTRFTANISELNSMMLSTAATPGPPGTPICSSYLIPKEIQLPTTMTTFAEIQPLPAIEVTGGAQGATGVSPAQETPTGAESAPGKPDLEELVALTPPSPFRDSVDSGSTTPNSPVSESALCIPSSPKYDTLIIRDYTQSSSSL

As usually defined, the IC50 is the midpoint of a concentration-inhibition curve. As for `N#Cc1cccc(-n2nnc(-c3ncc[nH]3)n2)c1`, in data set [1], the concentration for half-maximal inhibition (IC50) was 77 nM.

As usually defined, the Ki is the dissociation constant of the complex between target and ligand, obtained from inhibition or displacement. A lower Ki goes with a stronger hold on the target. The compound `COc1cc(C#N)cc(-n2nnc(-c3ccccn3)n2)c1` registered a concentration for half-maximal inhibition (IC50) in data set [1] of 10 nM. Further, the inhibition constant Ki in data set [2] turned out to be 6 nM.

On to `N#Cc1cc(N)cc(-n2nnc(-c3ccccn3)n2)c1`, for which inhibition in [1] was half-maximal at 308 nM (IC50). Further, the inhibition constant Ki in [2] came to 95 nM.

Consider `N#Cc1cc(OCC2CC2)cc(-n2nnc(-c3ccccn3)n2)c1`, for which the IC50 in [1] amounted to 975 nM. In addition, the inhibitory constant (Ki) in data set [2] turned out to be 271 nM.

`N#Cc1cc(OCc2ccccc2)cc(-n2nnc(-c3ccccn3)n2)c1` came in with an IC50 in data set [1] above 1000 nM. The Ki in [2] was above 600 nM.

Turning to `Clc1cccc(-n2nnc(-c3ccccn3)n2)c1Cl`, inhibition in data set [1] was half-maximal at 1270 nM (IC50). This compound also displayed a Ki in data set [2] above 600 nM.

In data set [1], `N#Cc1cc(F)cc(-n2nnc(-c3ncc[nH]3)n2)c1` showed an IC50 of 47 nM.

For the compound `N#Cc1cccc(-n2ccc(-c3ccccn3)c2)c1`, in data set [1], it took 190 nM to reach half-maximal inhibition (IC50). The compound further returned an inhibitory constant (Ki) in data set [2] above 600 nM.

`N#Cc1cc(Oc2cccnc2)cc(-n2nnc(-c3ccccn3)n2)c1` displayed an IC50 in data set [1] of 15 nM. Also, the affinity in [2], expressed as Ki, was 16 nM.

With `N#Cc1cc(-n2nnc(-c3ccccn3)n2)ccc1Cl`, it took 722 nM to reach half-maximal inhibition in data set [1] (IC50). The inhibition constant (Ki) in data set [2] was above 600 nM.

With `N#Cc1cc(-n2nnc(-c3ccccn3)n2)cc([N+](=O)[O-])c1`, the IC50 in [1] came to 42 nM. In addition, in data set [2], the inhibition constant (Ki) was determined as 42 nM.

For the compound `N#Cc1ccc(Cl)c(-n2nnc(-c3ccccn3)n2)c1`, the IC50 in [1] was 334 nM. Also, the inhibition constant Ki in data set [2] was above 600 nM.

The compound `c1ccc(-c2nnn(-c3cccc(-c4cccnc4)c3)n2)nc1` gave an IC50 in data set [1] of 63 nM. Also, the inhibitory constant (Ki) in data set [2] came out at 69 nM.

As usually defined, the half-life is the time in which the quantity being followed falls by half. Lower therefore signals rapid decline. Turning to `N#Cc1cc(F)cc(-n2nnc(-c3ccccn3)n2)c1`, in the data set filed under Rattus norvegicus [3], the Brain/Plasma was 90%. This compound returned a Plasma levels with Rattus norvegicus [4] of 2.7 µM. Moreover, the half-life in data set [5] is 174 min. The “Occ ED50” value came to 1.3 mg/kg in the data set with Rattus norvegicus [6] and 3.6 mg/kg in the data set on Rattus norvegicus [8]. The Brain levels with Rattus norvegicus [7] turned out to be 2.4 µM.

One may read the bioavailability as dose-corrected exposure relative to a reference, in per cent. A high value points to much systemic uptake. The Vd is a proportionality between amount in the body and measured concentration, not a real space. The low end stands for little distribution into tissue, the high end for wide distribution into tissue. Take `N#Cc1cccc(-n2nnc(-c3ccccn3)n2)c1`: the Brain levels in the data set with Rattus norvegicus [9] was 15 µM. Moreover, the Brain/Plasma in the data set listed under Rattus norvegicus [3] came out at 150%. For the same compound, the Plasma levels in the data set on Rattus norvegicus [10] is 10 µM. The compound further gave an IC50 in data set [1] of 73 nM. This compound also gave a bioavailability in [11] of 100%. This compound yielded a Vd in [12] of 5 L/kg. The compound further gave a half-life in data set [5] of 414 min. Besides, the “Occ ED50” value in the data set on Rattus norvegicus [6] and with Rattus norvegicus [8] was 3 mg/kg in each case. Also, the clearance in data set [13] came to 33 mL/min/kg.

In data set [1], `N#Cc1cc(C#N)cc(-n2nnc(-c3ccccn3)n2)c1` returned a concentration for half-maximal inhibition (IC50) of 34 nM. The compound further showed an inhibition constant Ki in data set [2] of 18 nM.

In data set [1], `N#Cc1cc(F)cc(-n2ccc(-c3ccccn3)c2)c1` returned an IC50 of 3 nM. For the same compound, in data set [2], the Ki was determined as 5 nM.

In data set [1], `N#Cc1cc(O)cc(-n2nnc(-c3ccccn3)n2)c1` displayed a concentration for half-maximal inhibition (IC50) of 562 nM. In data set [2], this compound yielded a Ki of 318 nM.

The Cmax is the maximum level reached in the sampled fluid or tissue. As for `Cc1cc(C#N)cc(-n2nnc(-c3ccccn3)n2)c1`, in [1], the IC50 is 6 nM. Also, the bioavailability in data set [11] was determined as 15%. Besides, in data set [14], the peak concentration (Cmax) amounted to 800 nM. In [12], this compound registered a Vd of 1.4 L/kg. Besides, the inhibition constant Ki in data set [2] worked out at 7 nM. This compound had a half-life in data set [5] of 24 min. The clearance in data set [13] turned out to be 50 mL/min/kg.

`N#Cc1cc(Cl)cc(-n2nnc(-c3ccccn3)n2)c1` came in with an IC50 in data set [1] of 7 nM. Also, the affinity in data set [2] corresponds to a Ki of 26 nM.
